Activity calls are given as the source filed them. The calls are words filed in the database; no cut-off is given here.
Legend:
Jurkat [1] = test: Cytotoxicity against human Jurkat cells assessed as cell viability at 10 uM measured after 48 hrs by WST-1 assay relative to control; format: functional; settings: read-out: Activity
In short: (§1)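 Ten-line human panel (9 cancer, 1 non-cancerous). Cells were seeded at a pre-established optimal density (500–30 × 10³ per well) and settled overnight. Compounds came from 10 mM DMSO stocks and were tested at two concentrations. WST-1 readout followed the manufacturer's protocol at the end of cultivation. Viability is expressed as % of untreated control cells, mean of three independent experiments.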

MOLT-4 [2] = test: Cytotoxicity against human MOLT-4 cells assessed as cell viability at 10 uM measured after 48 hrs by WST-1 assay relative to control; format: functional; settings: read-out: Activity; in short: as §1
A549 [3] = test: Cytotoxicity against human A549 cells assessed as cell viability at 10 uM measured after 48 hrs by WST-1 assay relative to control; format: functional; settings: read-out: Activity; in short: as §1
HT-29 [4] = test: Cytotoxicity against human HT-29 cells assessed as cell viability at 10 uM measured after 48 hrs by WST-1 assay relative to control; format: functional; settings: read-out: Activity; in short: as §1
PANC-1 [5] = test: Cytotoxicity against human PANC-1 cells assessed as cell viability at 10 uM measured after 48 hrs by WST-1 assay relative to control; format: functional; settings: read-out: Activity; in short: as §1
A2780 [6] = test: Cytotoxicity against human A2780 cells assessed as cell viability at 10 uM measured after 48 hrs by WST-1 assay relative to control; format: functional; settings: read-out: Activity; in short: as §1
HeLa [7] = test: Cytotoxicity against human HeLa cells assessed as cell viability at 10 uM measured after 48 hrs by WST-1 assay relative to control; format: functional; settings: read-out: Activity; in short: as §1
MCF7 [8] = test: Cytotoxicity against human MCF7 cells assessed as cell viability at 10 uM measured after 48 hrs by WST-1 assay relative to control; format: functional; settings: read-out: Activity; in short: as §1
SAOS-2 [9] = test: Cytotoxicity against human SAOS-2 cells assessed as cell viability at 10 uM measured after 48 hrs by WST-1 assay relative to control; format: functional; settings: read-out: Activity; in short: as §1
[10] = Cytotoxicity against human MRC5 cells assessed as cell viability at 10 uM measured after 48 hrs by WST-1 assay relative to control; format: cell-based; settings: read-out: Activity; in short: as §1
Jurkat [11] = test: Cytotoxicity against human Jurkat cells assessed as cell viability at 100 uM measured after 48 hrs by WST-1 assay relative to control; format: functional; settings: read-out: Activity; in short: as §1
MOLT-4 [12] = test: Cytotoxicity against human MOLT-4 cells assessed as cell viability at 100 uM measured after 48 hrs by WST-1 assay relative to control; format: functional; settings: read-out: Activity; in short: as §1
A549 [13] = test: Cytotoxicity against human A549 cells assessed as cell viability at 100 uM measured after 48 hrs by WST-1 assay relative to control; format: functional; settings: read-out: Activity; in short: as §1
HT-29 [14] = test: Cytotoxicity against human HT-29 cells assessed as cell viability at 100 uM measured after 48 hrs by WST-1 assay relative to control; format: functional; settings: read-out: Activity; in short: as §1
PANC-1 [15] = test: Cytotoxicity against human PANC-1 cells assessed as cell viability at 100 uM measured after 48 hrs by WST-1 assay relative to control; format: functional; settings: read-out: Activity; in short: as §1
A2780 [16] = test: Cytotoxicity against human A2780 cells assessed as cell viability at 100 uM measured after 48 hrs by WST-1 assay relative to control; format: functional; settings: read-out: Activity; in short: as §1
HeLa [17] = test: Cytotoxicity against human HeLa cells assessed as cell viability at 100 uM measured after 48 hrs by WST-1 assay relative to control; format: functional; settings: read-out: Activity; in short: as §1
MCF7 [18] = test: Cytotoxicity against human MCF7 cells assessed as cell viability at 100 uM measured after 48 hrs by WST-1 assay relative to control; format: functional; settings: read-out: Activity; in short: as §1
SAOS-2 [19] = test: Cytotoxicity against human SAOS-2 cells assessed as cell viability at 100 uM measured after 48 hrs by WST-1 assay relative to control; format: functional; settings: read-out: Activity; in short: as §1
[20] = Cytotoxicity against human MRC5 cells assessed as cell viability at 100 uM measured after 48 hrs by WST-1 assay relative to control; format: cell-based; settings: read-out: Activity; in short: as §1
A549 [21] = test: Cytotoxicity against human A549 cells assessed as reduction in cell viability incubated for 24 hrs by MTT assay; format: functional, cell-based; settings: A549, 24 h
In short: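 A-549 cells in DMEM with 10% FBS and 1% penicillin-streptomycin were attached overnight. Compounds were prepared in PBS and serially diluted in DMEM, then incubated 24 h. Viability was read by colorimetric MTT reduction against an untreated control on each plate (100%). IC50 came from four-parameter nonlinear regression of the log concentration-response curve, mean ± SEM. MTC is the highest concentration not differing from control (t-test).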

A549 [22] = test: Cytotoxicity against human A549 cells assessed as maximum tolerated concentration incubated for 24 hrs by MTT assay; format: functional
In short: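 A-549 cells in DMEM with 10% FBS and 1% penicillin-streptomycin, left to attach overnight. Compounds made up in PBS, serially diluted in DMEM, incubated 24 h, then viability read by MTT reduction against untreated controls on each plate. MTC taken as the highest concentration showing no significant difference from non-treated control (t-test).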

MOLT-4 [23] = test: Radioprotective activity against gamma irradiation-induced apoptosis in human MOLT-4 cells assessed as viable cells at 100 uM pretreated with compound for 1 hr followed by gamma irradiation and measured after 24 hrs by annexinV/propidium iodide staining based flow cytometry (reference value: 40 %); format: functional; settings: MOLT-4, light or radiation study, time 25 hrs, read-out: Activity
[24] = Toxicity in C57Bl/6 mouse assessed as mouth death at 100 mg/kg, ip measured after 30 days; format: organism-based; settings: in vivo, 720 h, time 30 day
In short: (§2)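 Safety in C57Bl/6 mice (27 ± 3 g) given a single 100 mg/kg i.p. injection without irradiation. Deaths, adverse effects and body weight followed over 30 days against an untreated control group. Weight reported as change from day 0.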

[25] = Toxicity in C57Bl/6 mouse assessed as adverse effects at 100 mg/kg, ip measured after 30 days; format: organism-based; settings: in vivo, 720 h, time 30 day; in short: as §2
[26] = Toxicity in C57Bl/6 mouse assessed as average body weight at 100 mg/kg, ip and measured immediately (reference value: 26.3 +/- 2.4 g); format: organism-based; settings: in vivo
[27] = Toxicity in C57Bl/6 mouse assessed as average body weight at 100 mg/kg, ip measured after 30 days (reference value: 27 +/ 3.2 g); format: organism-based; settings: in vivo, 720 h, time 30 day
[28] = Toxicity in C57Bl/6 mouse assessed as change in body weight at 100 mg/kg, ip measured after 30 days (reference value: 103 +/- 12 %); format: organism-based; settings: in vivo, 720 h, time 30 day
Mus musculus [29] = test: Radioprotective activity in C57Bl/6 mouse assessed as median survival time at 100 mg/kg, ip administered 5 min prior to gamma-irradation at 8.5 Gy and measured after 30 days (reference value: 12 days); format: functional
Mus musculus [30] = test: Radioprotective activity in C57Bl/6 mouse assessed as average body weight at 100 mg/kg, ip administered 5 min prior to gamma-irradation at 8.5 Gy and measured immediately (reference value: 25.4 +/- 2.6 g); format: functional
Mus musculus [31] = test: Radioprotective activity in C57Bl/6 mouse assessed as average body weight at 100 mg/kg, ip administered 5 min prior to gamma-irradation at 8.5 Gy and measured after 30 days; format: functional
Mus musculus [32] = test: Radioprotective activity in C57Bl/6 mouse assessed as body weight gain at 100 mg/kg, ip administered 5 min prior to gamma-irradation at 8.5 Gy measured after 30 days relative to control; format: functional
Mus musculus [33] = test: Radioprotective activity in C57Bl/6 mouse assessed as increase in absolute B-lymphocytes at 100 mg/kg, ip pretreated with compound for 5 min followed by gamma irradiation at 8.5 Gy and measured after 30 days by flow cytometry; format: functional, organism-based
In short: (§3)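 C57Bl/6 mice receive 100 mg/kg i.p. 5 min before a single 8.5 Gy ⁶⁰Co γ dose. At 7, 12 and 30 days post-irradiation, 100 µl peripheral blood is stained with anti-CD3ε, CD19 and NK1.1 antibodies for 30 min at 4 °C in the dark. Samples are washed twice and analysed by flow cytometry for T, B and NK cells. Mean ± SEM.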

Mus musculus [34] = test: Radioprotective activity in C57Bl/6 mouse assessed as increase in absolute T-lymphocytes at 100 mg/kg, ip pretreated with compound for 5 min followed by gamma irradiation at 8.5 Gy and measured after 30 days by flow cytometry; format: functional, organism-based; in short: as §3
Mus musculus [35] = test: Radioprotective activity in C57Bl/6 mouse assessed as increase in absolute NK population at 100 mg/kg, ip pretreated with compound for 5 min followed by gamma irradiation at 8.5 Gy and measured after 30 days by flow cytometry; format: functional, organism-based; in short: as §3
Jurkat [36] = test: Cytotoxicity against human Jurkat cells assessed as cell viability at 1 uM measured after 48 hrs by WST-1 assay relative to control; format: functional; settings: read-out: Activity
MOLT-4 [37] = test: Cytotoxicity against human MOLT-4 cells assessed as cell viability at 1 uM measured after 48 hrs by WST-1 assay relative to control; format: functional; settings: read-out: Activity
A549 [38] = test: Cytotoxicity against human A549 cells assessed as cell viability at 1 uM measured after 48 hrs by WST-1 assay relative to control; format: functional; settings: read-out: Activity
HT-29 [39] = test: Cytotoxicity against human HT-29 cells assessed as cell viability at 1 uM measured after 48 hrs by WST-1 assay relative to control; format: functional; settings: read-out: Activity
PANC-1 [40] = test: Cytotoxicity against human PANC-1 cells assessed as cell viability at 1 uM measured after 48 hrs by WST-1 assay relative to control; format: functional; settings: read-out: Activity
A2780 [41] = test: Cytotoxicity against human A2780 cells assessed as cell viability at 1 uM measured after 48 hrs by WST-1 assay relative to control; format: functional; settings: read-out: Activity
HeLa [42] = test: Cytotoxicity against human HeLa cells assessed as cell viability at 1 uM measured after 48 hrs by WST-1 assay relative to control; format: functional; settings: read-out: Activity
MCF7 [43] = test: Cytotoxicity against human MCF7 cells assessed as cell viability at 1 uM measured after 48 hrs by WST-1 assay relative to control; format: functional; settings: read-out: Activity
SAOS-2 [44] = test: Cytotoxicity against human SAOS-2 cells assessed as cell viability at 1 uM measured after 48 hrs by WST-1 assay relative to control; format: functional; settings: read-out: Activity
[45] = Cytotoxicity against human MRC5 cells assessed as cell viability at 1 uM measured after 48 hrs by WST-1 assay relative to control; format: cell-based; settings: read-out: Activity

## COc1ccccc1OCC(O)CN1CCN(CCO)CC1 (stereo not given)
Jurkat [1]
  viability at 10 µM: 106%
MOLT-4 [2]
  viability at 10 µM: 100%
A549 [3]
  viability at 10 µM: 91%
HT-29 [4]
  viability at 10 µM: 93%
PANC-1 [5]
  viability at 10 µM: 100%
A2780 [6]
  viability at 10 µM: 100%
HeLa [7]
  viability at 10 µM: 93%
MCF7 [8]
  viability at 10 µM: 99%
SAOS-2 [9]
  viability at 10 µM: 106%
[10]
  viability at 48 h, 10 µM: 90%
Jurkat [11]
  viability at 100 µM: 86%
MOLT-4 [12]
  viability at 100 µM: 76%
A549 [13]
  viability at 100 µM: 109%
HT-29 [14]
  viability at 100 µM: 143%
PANC-1 [15]
  viability at 100 µM: 115%
A2780 [16]
  viability at 100 µM: 78%
HeLa [17]
  viability at 100 µM: 99%
MCF7 [18]
  viability at 100 µM: 95%
SAOS-2 [19]
  viability at 100 µM: 82%
[20]
  viability at 48 h, 100 µM: 109%
A549 [21]
  IC50: 9.27 mM
A549 [22]
  MTD: 1.56 mM
MOLT-4 [23]
  viability at 100 µM: 59%
[24]
  Activity: Non-Toxic
[25]
  Activity: Non-Toxic
[26]
  Activity: 27.9 g
[27]
  Activity: 28.5 g
[28]
  Activity: 102%
Mus musculus [29]
  MST: 13 days
Mus musculus [30]
  Activity: 26.8 g
Mus musculus [31]
  Activity: 27.6 g
Mus musculus [32]
  Activity: 102%
Mus musculus [33]
  Activity: Active
Mus musculus [34]
  Activity: Active
Mus musculus [35]
  Activity: Active

## COc1cccc2c1C(=O)c1c(O)c3c(c(O)c1C2=O)C[C@@](O)(C(=O)CO)C[C@@H]3O[C@H]1C[C@H](N)[C@H](O)[C@H](C)O1 [DOXORUBICIN]
Jurkat [36]
  viability at 1 µM: 2%
MOLT-4 [37]
  viability at 1 µM: 1%
A549 [38]
  viability at 1 µM: 42%
HT-29 [39]
  viability at 1 µM: 55%
PANC-1 [40]
  viability at 1 µM: 78%
A2780 [41]
  viability at 1 µM: 8%
HeLa [42]
  viability at 1 µM: 76%
MCF7 [43]
  viability at 1 µM: 32%
SAOS-2 [44]
  viability at 1 µM: 22%
[45]
  viability at 48 h, 1 µM: 22%

From ChEMBL document CHEMBL4706495, “A novel class of small molecule inhibitors with radioprotective properties” (Eur J Med Chem, 2020)
